The target of assay [1] is T1, E3 ubiquitin-protein ligase Mdm2/Histone deacetylase 3 (Homo sapiens) (UniProt Q00987+O15379). Kind of assay: PROTAC activity at MDM2/HDAC3 in human HCT-116 cells assessed as reduction in HDAC3 abundance by measuring remaining activity at 0.1 uM measured after 24 hrs by Western blot analysis (reference value: 100%). In kind it is cell-based. An outline of the steps:
(§1)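 HCT116 cells in DMEM with 10% FBS and glutamine/penicillin/streptomycin at 37 °C, 5% CO2. Seeded 4 × 10^5 cells/well, after 24 h treated 24 h with DMSO or compound in fresh medium. Lysed in Tris-HCl/NaCl/NP-40/Triton X-100 buffer with protease inhibitor, Bradford-quantified, 30 μg protein per lane. Quantitative Western blot with specific HDAC1/2/3 antibodies, IRDye secondaries, infrared imaging, versus DMSO. n = 2 replicates.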
On the technique in general: Immunoblotting shows a protein as a band on a membrane.

For assay [2], the target named is T1, E3 ubiquitin-protein ligase Mdm2/Histone deacetylase 3 (Homo sapiens). Kind of assay: PROTAC activity at MDM2/HDAC3 in human HCT-116 cells assessed as reduction in HDAC3 abundance by measuring remaining activity at 1 uM measured after 24 hrs by Western blot analysis (reference value: 100%). In kind it is cell-based. An outline of the steps: as §1
Assay [3] concerns the target T2, E3 ubiquitin-protein ligase Mdm2/Histone deacetylase 2 (Homo sapiens) (UniProt Q00987+Q92769). Kind of assay: PROTAC activity at MDM2/HDAC2 in human HCT-116 cells assessed as decrease in HDAC2 abundance by measuring remaining activity at 1 uM measured after 24 hrs by Western blot analysis (reference value: 100%). It is filed as cell-based. The method in brief:
(§2)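 HCT116 cells seeded in six-well plates for 24 h, then exposed 24 h to compound (0.01–10 μM) or DMSO in fresh medium. Lysis in Tris-HCl/NaCl/NP-40/Triton X-100 with protease inhibitor. Bradford-normalised 30 μg protein per lane. Quantitative Western blot used specific HDAC1, HDAC2, HDAC3, LSD1 or Sin3a antibodies with IRDye secondaries. Abundance compared with DMSO, n = 2 replicates.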

The target in assay [4] is T1, E3 ubiquitin-protein ligase Mdm2/Histone deacetylase 3 (Homo sapiens). The experiment in a line: PROTAC activity at MDM2/HDAC3 in human HCT-116 cells assessed as reduction in HDAC3 abundance by measuring remaining activity at 10 uM measured after 24 hrs by Western blot analysis (reference value: 100%). It is filed as cell-based. The method in brief:
as §1

Assay [5] addresses T3, E3 ubiquitin-protein ligase Mdm2/Histone deacetylase 1 (Homo sapiens) (UniProt Q00987+Q13547). The experiment in a line: PROTAC activity at MDM2/HDAC1 in human HCT-116 cells assessed as decrease in HDAC1 abundance by measuring remaining activity at 10 uM measured after 24 hrs by Western blot analysis (reference value: 100%). In kind it is cell-based. The method in brief:
as §2

Assay [6] has as its target T2, E3 ubiquitin-protein ligase Mdm2/Histone deacetylase 2 (Homo sapiens). The experiment in a line: PROTAC activity at MDM2/HDAC2 in human HCT-116 cells assessed as decrease in HDAC2 abundance by measuring remaining activity at 10 uM measured after 24 hrs by Western blot analysis (reference value: 100%). In kind it is cell-based. An outline of the steps: as §2
Assay [7] deals with T3, E3 ubiquitin-protein ligase Mdm2/Histone deacetylase 1 (Homo sapiens). The experiment in a line: PROTAC activity at MDM2/HDAC1 in human HCT-116 cells assessed as decrease in HDAC1 abundance by measuring remaining activity at 0.1 uM measured after 24 hrs by Western blot analysis (reference value: 100%). It is filed as cell-based. An outline of the steps: as §2
Assay [8] deals with T2, E3 ubiquitin-protein ligase Mdm2/Histone deacetylase 2 (Homo sapiens). The experiment in a line: PROTAC activity at MDM2/HDAC2 in human HCT-116 cells assessed as decrease in HDAC2 abundance by measuring remaining activity at 0.1 uM measured after 24 hrs by Western blot analysis (reference value: 100%). In kind it is cell-based. An outline of the steps: as §2
The target in assay [9] is T3, E3 ubiquitin-protein ligase Mdm2/Histone deacetylase 1 (Homo sapiens). Kind of assay: PROTAC activity at MDM2/HDAC1 in human HCT-116 cells assessed as decrease in HDAC1 abundance by measuring remaining activity at 1 uM measured after 24 hrs by Western blot analysis (reference value: 100%). In kind it is cell-based. An outline of the steps: as §2
The test system of assay [10] is HCT-116. Kind of assay: Effect on histone H3 lysine K56 acetylation in human HCT-116 cells assessed as increase in H3K56ac level at 0.1 to 10 uM by Western blot analysis. In kind it is functional, cell-based. Conditions: dose 0.1-10 µM. An outline of the steps:
(§3)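 HCT116 cells (DMEM, 10% FBS, glutamine/pen/strep, 37 °C, 5% CO2) seeded 24 h, then treated with DMSO or compound in fresh medium. Pellets after lysis were acid-extracted with 0.4 N H2SO4 at 4 °C overnight. Acid histone extract run on 4–12% bis-Tris gels, transferred to nitrocellulose and probed for H3K56ac. IRDye secondaries with infrared imaging.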

Assay [11] in a line: Inhibition of LSD1-CoREST-HDAC (unknown origin) by AMC-fluorescence assay. Further details: species or system Homo sapiens.
In assay [12] the target is Histone deacetylase 3 (Homo sapiens) (UniProt O15379). The experiment in a line: Induction of HDAC3 degradation in human HCT-116 cells assessed as reduction in HDAC3 abundance by measuring remaining activity at 1 uM measured after 24 hrs by Western blot analysis. In kind it is cell-based. The method in brief:
as §2

Assay [13] shares this target. The experiment in a line: Induction of HDAC3 degradation in human HCT-116 cells assessed as reduction in HDAC3 abundance by measuring remaining activity at 10 uM measured after 24 hrs by Western blot analysis. In kind it is cell-based. An outline of the steps: as §2
The target in assay [14] is T4, Paired amphipathic helix protein Sin3a (Homo sapiens) (UniProt Q96ST3).
T4 sequence (whole entry): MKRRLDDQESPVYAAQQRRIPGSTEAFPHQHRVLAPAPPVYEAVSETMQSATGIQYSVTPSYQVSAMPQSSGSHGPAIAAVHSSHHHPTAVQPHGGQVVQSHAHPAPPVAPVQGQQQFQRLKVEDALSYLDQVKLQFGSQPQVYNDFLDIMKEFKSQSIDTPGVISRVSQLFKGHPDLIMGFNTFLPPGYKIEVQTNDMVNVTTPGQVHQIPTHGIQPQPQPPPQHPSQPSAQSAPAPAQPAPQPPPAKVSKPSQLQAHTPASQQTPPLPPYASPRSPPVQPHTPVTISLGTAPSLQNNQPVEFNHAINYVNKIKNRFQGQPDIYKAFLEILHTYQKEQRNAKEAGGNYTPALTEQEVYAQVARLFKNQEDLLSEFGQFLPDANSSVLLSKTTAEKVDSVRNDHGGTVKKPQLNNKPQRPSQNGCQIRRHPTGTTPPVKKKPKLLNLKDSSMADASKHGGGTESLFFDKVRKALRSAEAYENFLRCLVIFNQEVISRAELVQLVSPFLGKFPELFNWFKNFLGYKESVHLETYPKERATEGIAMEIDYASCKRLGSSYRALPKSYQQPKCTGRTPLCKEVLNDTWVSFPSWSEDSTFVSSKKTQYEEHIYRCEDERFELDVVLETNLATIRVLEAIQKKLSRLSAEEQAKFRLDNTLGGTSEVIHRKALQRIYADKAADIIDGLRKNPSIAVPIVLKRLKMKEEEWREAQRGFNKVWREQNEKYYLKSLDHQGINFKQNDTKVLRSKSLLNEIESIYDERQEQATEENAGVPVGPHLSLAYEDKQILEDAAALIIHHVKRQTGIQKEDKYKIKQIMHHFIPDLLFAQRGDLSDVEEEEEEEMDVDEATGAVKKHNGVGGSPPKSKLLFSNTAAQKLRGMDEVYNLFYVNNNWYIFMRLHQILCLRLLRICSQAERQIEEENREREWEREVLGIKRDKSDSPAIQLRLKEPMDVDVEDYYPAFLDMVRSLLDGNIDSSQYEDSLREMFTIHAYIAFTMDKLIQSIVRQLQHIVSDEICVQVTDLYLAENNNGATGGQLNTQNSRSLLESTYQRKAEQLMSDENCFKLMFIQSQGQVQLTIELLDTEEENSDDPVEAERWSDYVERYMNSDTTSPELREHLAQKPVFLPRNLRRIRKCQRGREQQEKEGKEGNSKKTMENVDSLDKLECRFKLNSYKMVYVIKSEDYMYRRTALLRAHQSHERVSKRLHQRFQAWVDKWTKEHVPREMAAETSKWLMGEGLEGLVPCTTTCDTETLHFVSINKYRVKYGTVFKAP
The experiment in a line: Induction of SIN3A degradation in human HCT-116 cells assessed as reduction in SIN3A abundance by measuring remaining activity at 10 uM measured after 24 hrs by Western blot analysis (reference value: 100%). It is filed as cell-based. The method in brief:
as §2

The target of assay [15] is Lysine-specific histone demethylase 1A (Homo sapiens) (UniProt O60341). Kind of assay: Induction of LSD1 degradation in human HCT-116 cells assessed as reduction in LSD1 abundance by measuring remaining activity at 10 uM measured after 24 hrs by Western blot analysis (reference value: 100%). It is filed as cell-based. The method in brief: as §2
In assay [16] the test system is HCT-116. The experiment in a line: Effect on histone H3 lysine K56 acetylation in human HCT-116 cells assessed as increase in H3K56ac level at 10 uM by Western blot analysis. It is filed as functional, cell-based. The method in brief: as §3
Assay [17] concerns the target von Hippel-Lindau disease tumor suppressor/Histone deacetylase 1 (Homo sapiens) (UniProt Q13547+P40337). Kind of assay: PROTAC activity at VHL/HDAC1 in human HCT-116 cells assessed as decrease in HDAC1 abundance by measuring remaining activity at 10 uM measured after 24 hrs by Western blot analysis (reference value: 100%). It is filed as cell-based. The method in brief: as §1

Assay [18] has as its target von Hippel-Lindau disease tumor suppressor/Histone deacetylase 3 (Homo sapiens) (UniProt O15379+P40337). Kind of assay: PROTAC activity at VHL/HDAC3 in human HCT-116 cells assessed as reduction in HDAC3 abundance by measuring remaining activity at 10 uM measured after 24 hrs by Western blot analysis (reference value: 100%). In kind it is cell-based. The method in brief: as §1

Assay [19] deals with von Hippel-Lindau disease tumor suppressor/Histone deacetylase 2 (Homo sapiens) (UniProt Q92769+P40337). The experiment in a line: PROTAC activity at VHL/HDAC2 in human HCT-116 cells assessed as decrease in HDAC2 abundance by measuring remaining activity at 10 uM measured after 24 hrs by Western blot analysis (reference value: 100%). In kind it is cell-based. The method in brief:
as §1

Activity calls are given as the source filed them. No cut-off for these calls is given here.

The results in this text go back to ChEMBL document CHEMBL5357024, “MDM2 Antagonist Idasanutlin Reduces HDAC1/2 Abundance and Corepressor Partners but Not HDAC3” (ACS Med Chem Lett, 2024).

As usually defined, the IC50 is the concentration that inhibits the measured activity by half.

Chain of Histone deacetylase 3 (Homo sapiens) (O15379 whole entry): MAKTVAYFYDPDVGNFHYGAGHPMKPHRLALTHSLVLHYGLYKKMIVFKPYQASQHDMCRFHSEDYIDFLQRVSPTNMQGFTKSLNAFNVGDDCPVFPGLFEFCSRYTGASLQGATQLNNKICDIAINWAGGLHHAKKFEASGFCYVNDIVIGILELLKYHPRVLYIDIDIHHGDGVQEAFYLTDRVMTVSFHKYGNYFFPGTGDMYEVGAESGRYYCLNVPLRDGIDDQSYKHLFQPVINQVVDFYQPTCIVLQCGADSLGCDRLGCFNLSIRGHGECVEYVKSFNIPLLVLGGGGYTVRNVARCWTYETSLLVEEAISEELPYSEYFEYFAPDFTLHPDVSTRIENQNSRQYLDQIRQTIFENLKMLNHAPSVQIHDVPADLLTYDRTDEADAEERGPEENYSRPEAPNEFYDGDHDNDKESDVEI
T1 sequence (O15379 whole entry, looked up): as the sequence (O15379 whole entry) above
T1 sequence (Q00987 whole entry, looked up): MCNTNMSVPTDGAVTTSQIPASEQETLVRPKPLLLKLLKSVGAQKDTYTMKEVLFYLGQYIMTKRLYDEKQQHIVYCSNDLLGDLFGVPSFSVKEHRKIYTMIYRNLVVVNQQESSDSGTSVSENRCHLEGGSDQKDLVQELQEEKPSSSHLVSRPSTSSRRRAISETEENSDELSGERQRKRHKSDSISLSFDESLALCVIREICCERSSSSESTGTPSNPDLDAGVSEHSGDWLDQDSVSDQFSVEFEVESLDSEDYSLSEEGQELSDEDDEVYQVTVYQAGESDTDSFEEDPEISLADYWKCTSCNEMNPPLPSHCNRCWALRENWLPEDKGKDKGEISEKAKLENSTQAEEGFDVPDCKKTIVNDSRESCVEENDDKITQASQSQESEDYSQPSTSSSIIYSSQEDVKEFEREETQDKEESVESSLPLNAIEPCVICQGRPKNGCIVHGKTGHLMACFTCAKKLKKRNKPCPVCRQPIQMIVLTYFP
T2 sequence (Q00987 whole entry, looked up): as above
T2 sequence (Q92769 whole entry, looked up): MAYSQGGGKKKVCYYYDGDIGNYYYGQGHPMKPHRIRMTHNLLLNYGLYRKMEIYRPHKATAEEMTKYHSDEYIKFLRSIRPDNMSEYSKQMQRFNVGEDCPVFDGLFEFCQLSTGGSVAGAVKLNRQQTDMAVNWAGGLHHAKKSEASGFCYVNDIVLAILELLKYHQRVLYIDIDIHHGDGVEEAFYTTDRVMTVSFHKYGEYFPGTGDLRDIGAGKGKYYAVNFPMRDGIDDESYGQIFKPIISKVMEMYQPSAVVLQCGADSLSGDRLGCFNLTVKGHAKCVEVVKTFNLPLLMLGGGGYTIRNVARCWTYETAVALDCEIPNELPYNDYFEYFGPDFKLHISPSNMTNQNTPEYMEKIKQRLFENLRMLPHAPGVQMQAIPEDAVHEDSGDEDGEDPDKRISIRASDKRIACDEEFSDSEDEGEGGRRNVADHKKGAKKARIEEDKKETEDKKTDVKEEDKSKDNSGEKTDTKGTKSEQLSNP
T3 sequence (Q00987 whole entry, looked up): as the sequence (Q00987 whole entry, looked up) above
T3 sequence (Q13547 whole entry, looked up): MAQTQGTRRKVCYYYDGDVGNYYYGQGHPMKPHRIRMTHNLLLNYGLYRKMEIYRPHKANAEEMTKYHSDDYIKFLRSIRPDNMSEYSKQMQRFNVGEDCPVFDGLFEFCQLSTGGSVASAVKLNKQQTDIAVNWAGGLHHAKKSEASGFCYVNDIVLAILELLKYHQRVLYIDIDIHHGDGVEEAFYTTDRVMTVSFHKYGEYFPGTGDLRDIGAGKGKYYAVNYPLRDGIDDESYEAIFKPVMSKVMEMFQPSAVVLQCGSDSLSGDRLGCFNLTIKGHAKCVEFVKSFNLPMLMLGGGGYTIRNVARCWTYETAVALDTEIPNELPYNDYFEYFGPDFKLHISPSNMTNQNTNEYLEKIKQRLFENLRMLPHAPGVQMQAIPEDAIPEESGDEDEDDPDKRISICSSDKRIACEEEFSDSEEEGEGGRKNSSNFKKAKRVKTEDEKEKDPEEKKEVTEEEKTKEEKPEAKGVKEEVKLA
Chain of von Hippel-Lindau disease tumor suppressor/Histone deacetylase 3 (Homo sapiens) (O15379 whole entry, looked up): as the sequence (O15379 whole entry) above
Chain of von Hippel-Lindau disease tumor suppressor/Histone deacetylase 3 (Homo sapiens) (P40337 whole entry, looked up): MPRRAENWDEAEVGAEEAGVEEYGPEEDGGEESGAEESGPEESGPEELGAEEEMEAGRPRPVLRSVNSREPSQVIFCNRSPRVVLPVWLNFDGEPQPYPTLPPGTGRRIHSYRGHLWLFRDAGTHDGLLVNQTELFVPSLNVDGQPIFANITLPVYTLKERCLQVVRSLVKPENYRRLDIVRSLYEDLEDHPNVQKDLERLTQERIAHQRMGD
Chain of von Hippel-Lindau disease tumor suppressor/Histone deacetylase 1 (Homo sapiens) (P40337 whole entry, looked up): as above
Chain of von Hippel-Lindau disease tumor suppressor/Histone deacetylase 1 (Homo sapiens) (Q13547 whole entry, looked up): as the sequence (Q13547 whole entry, looked up) above
Chain of von Hippel-Lindau disease tumor suppressor/Histone deacetylase 2 (Homo sapiens) (P40337 whole entry, looked up): as the sequence (P40337 whole entry, looked up) above
Chain of von Hippel-Lindau disease tumor suppressor/Histone deacetylase 2 (Homo sapiens) (Q92769 whole entry, looked up): as the sequence (Q92769 whole entry, looked up) above

On to `COc1cc(C(=O)NCCCCCCCC(=O)Nc2ccc(C(=O)Nc3ccccc3N)cc2)ccc1NC(=O)[C@@H]1N[C@@H](CC(C)(C)C)[C@](C#N)(c2ccc(Cl)cc2F)[C@H]1c1cccc(Cl)c1F`, for which the Activity was 114% in assay [1]; 114% in assay [2]; 101% in assay [3]; 109% in [4]; 101% in [5]; 100% in assay [6]. Besides, the figures for the Activity in [7], in assay [8] and in assay [9] were 93%, 100% and 88%, respectively.

On to `COc1cc(C(=O)NCCOCCOCCOCCC(=O)Nc2ccc(C(=O)Nc3ccccc3N)cc2)ccc1NC(=O)[C@@H]1N[C@@H](CC(C)(C)C)[C@](C#N)(c2ccc(Cl)cc2F)[C@H]1c1cccc(Cl)c1F`, for which the Activity in [1] came to 112%; in [2], 128%; in assay [3] it was 94%; in assay [4], 122%; in assay [5], 65%; in [6], 84%. The Activity in assay [7] turned out to be 91%; in assay [8], 102%; in [9] it was 85%. In addition, the result in assay [10] was inactive.

In the case of `CC(=O)Nc1ccc(C(=O)Nc2ccccc2N)cc1` [TACEDINALINE], the IC50 in assay [11] is around 500 nM. Moreover, the Activity was 122% in assay [12], 138% in [13], 81% in assay [14] and 109% in [15]. The outcome in assay [16] was Active.

As to `COc1cc(C(=O)NCCCCCCCCCCCC(=O)Nc2ccc(C(=O)Nc3ccccc3N)cc2)ccc1NC(=O)[C@@H]1N[C@@H](CC(C)(C)C)[C@](C#N)(c2ccc(Cl)cc2F)[C@H]1c1cccc(Cl)c1F`, the Activity is 101% in assay [1]; 102% in [2]; 101% in [3]; 118% in assay [4]; 109% in assay [5]; 103% in assay [6]. The Activity in assay [7] was determined as 98%; in assay [8], 100%; in [9], 103%.

For the compound `Cc1ncsc1-c1ccc(CNC(=O)[C@@H]2C[C@@H](O)CN2C(=O)[C@@H](NC(=O)CCCCCCCCCCC(=O)Nc2ccc(C(=O)Nc3ccccc3N)cc2)C(C)(C)C)cc1`, the Activity worked out at 37% in [17]; 88% in assay [18]; 58% in [19]; 85% in assay [14]; 97% in assay [15]. The outcome in [16] was Active.

With `COc1cc(C(=O)O)ccc1NC(=O)[C@@H]1N[C@@H](CC(C)(C)C)[C@](C#N)(c2ccc(Cl)cc2F)[C@H]1c1cccc(Cl)c1F`, the Activity came out at 110% in assay [12] and 101% in assay [13].
